# The source made the active and inactive calls. No cut-off for these calls is given here.
# Assays:
# [1] = Metabolic stability in human liver microsomes assessed as compound remaining at 5 umol/L after 15 mins relative to control; assay type: ADME, Microsome; settings: read-out: Stability
# How it was run: (§1)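 Human microsomal fraction; percent compound remaining over time.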
# [2] = tested on: Hepatitis C virus; assay: Antiviral activity against Hepatitis C virus genotype 2a infected in human Huh-luc replicon cells after 3 days by luciferase assay; assay type: functional, organism-based, Hepacivirus hominis; settings: subtype 2a, 72 h
# [3] = tested on: CCRF-CEM; assay: Inhibition of DNA synthesis in human CCRF-CEM cells assessed as DNA synthesis level at IC50 concentration after 24 hrs by BrdU incorporation assay (reference value: 43.39%); assay type: functional; parameters: scale not given: the % may be the effect or the level left
# [4] = Protein binding in human plasma; assay type: ADME, cell-free; settings: read-out: PPB (converted)
# [5] = Chemical stability of the compound assessed as compound remaining after 60 mins relative to control; assay type: physicochemical; settings: read-out: Stability
# [6] = tested on: Human orthopneumovirus; assay: Antiviral activity against Human respiratory syncytial virus A2 infected in Hep2 cells assessed as reduction in virus-induced cytopathic effect incubated for 4 days by CellTiter-Glo viability reagent based assay; assay type: functional, organism-based
# [7] = tested on: CCRF-CEM; assay: Induction of cell cycle arrest in human CCRF-CEM cells assessed as accumulation at G0/G1 phase at 5 times IC50 concentration after 24 hrs by propidium iodide-staining based flow cytometry (reference value: 39.70%); assay type: functional
# [8] = tested on: CCRF-CEM; assay: Induction of cell cycle arrest in human CCRF-CEM cells assessed as accumulation at subG1 phase at 5 times IC50 concentration after 24 hrs by propidium iodide-staining based flow cytometry (reference value: 3.45%); assay type: functional
# [9] = tested on: Hepatitis C virus; assay: Antiviral activity against Hepatitis C virus genotype 1b infected in human Huh-luc replicon cells after 3 days by luciferase assay; assay type: functional, organism-based, Hepacivirus hominis; settings: subtype 1b, 72 h
# [10] = tested on: CCRF-CEM; assay: Inhibition of mitosis in human CCRF-CEM cells assessed Ser10 H3 phosphorylation positive cells at 5 times IC50 concentration after 24 hrs by flow cytometry relative to total cell population (reference value: 1.36%); assay type: functional; parameters: scale not given: the % may be the effect or the level left
# [11] = Stability in human plasma assessed as compound remaining at 3.3 umol/L after 30 mins by RF-MS analysis relative to control; assay type: ADME, cell-free; settings: read-out: Stability
# [12] = tested on: A549; assay: Antiproliferative activity against human A549 cells after 3 days by MTS assay; assay type: functional, cell-based; settings: A549, 72 h
# [13] = tested on: CCRF-CEM; assay: Induction of cell cycle arrest in human CCRF-CEM cells assessed as accumulation at S phase at IC50 concentration after 24 hrs by propidium iodide-staining based flow cytometry (reference value: 41.08%); assay type: functional
# [14] = tested on: CCRF-CEM; assay: Inhibition of RNA synthesis in human CCRF-CEM cells assessed as RNA synthesis level at IC50 concentration after 24 hrs by BrU incorporation assay (reference value: 49.89%); assay type: functional; parameters: scale not given: the % may be the effect or the level left
# [15] = tested on: HCT-116; assay: Antiproliferative activity against human HCT116 cells after 3 days by MTS assay; assay type: functional, cell-based; settings: HCT-116, 72 h
# [16] = Stability in human plasma assessed as compound remaining at 3.3 umol/L after 60 mins by RF-MS analysis relative to control; assay type: ADME, cell-free; settings: read-out: Stability
# [17] = tested on: K562; assay: Antiproliferative activity against human K562 cells after 3 days by MTS assay; assay type: functional, cell-based; settings: K562, 72 h
# [18] = Chemical stability of the compound assessed as compound remaining after 30 mins relative to control; assay type: physicochemical; settings: read-out: Stability
# [19] = Stability in human plasma assessed as compound remaining at 3.3 umol/L after 120 mins by RF-MS analysis relative to control; assay type: ADME, cell-free; settings: read-out: Stability
# [20] = Effective permeability of the compound at 20 umol/L by PAMPA; assay type: ADME; settings: 20 µM
# [21] = tested on: U2OS; assay: Antiproliferative activity against human U2OS cells after 3 days by MTS assay; assay type: functional, cell-based; settings: 72 h
# [22] = tested on: HepG2; assay: Antiproliferative activity against human HepG2 cells after 72 hrs by XTT assay; assay type: functional, cell-based; settings: HepG2, 72 h
# [23] = tested on: HCT-116; assay: Antiproliferative activity against p53 gene knocked out human HCT116 cells after 3 days by MTS assay; assay type: functional, cell-based; settings: HCT-116, 72 h
# [24] = Chemical stability of the compound assessed as compound remaining after 120 mins relative to control; assay type: physicochemical; settings: read-out: Stability
# [25] = Stability in human plasma assessed as compound remaining at 3.3 umol/L after 15 mins by RF-MS analysis relative to control; assay type: ADME, cell-free; settings: read-out: Stability
# [26] = tested on: CCRF-CEM; assay: Induction of cell cycle arrest in human CCRF-CEM cells assessed as accumulation at subG1 phase at IC50 concentration after 24 hrs by propidium iodide-staining based flow cytometry (reference value: 3.45%); assay type: functional
# [27] = Metabolic stability in human liver microsomes assessed as compound remaining at 5 umol/L after 60 mins relative to control; assay type: ADME, Microsome; settings: read-out: Stability; how it was run: as §1
# [28] = tested on: dengue virus type 2; assay: Antiviral activity against Dengue virus 2 Thailand/16681/84 infected in African green monkey Vero cells assessed as inhibition of virus replication incubated for 3 days by fluorescence microscopy; assay type: functional, organism-based
# [29] = tested on: CCRF-CEM; assay: Induction of cell cycle arrest in human CCRF-CEM cells assessed as accumulation at G0/G1 phase at IC50 concentration after 24 hrs by propidium iodide-staining based flow cytometry (reference value: 39.70%); assay type: functional
# [30] = Chemical stability of the compound assessed as compound remaining after 15 mins relative to control; assay type: physicochemical; settings: read-out: Stability
# [31] = biological target: Adenosine kinase (Homo sapiens, UniProt P55263); assay: Inhibition of recombinant human ADK using [3H]-adenosine as substrate after 20 mins by TLC scanner-based analysis relative to control
# Chain of Adenosine kinase (P55263 whole entry): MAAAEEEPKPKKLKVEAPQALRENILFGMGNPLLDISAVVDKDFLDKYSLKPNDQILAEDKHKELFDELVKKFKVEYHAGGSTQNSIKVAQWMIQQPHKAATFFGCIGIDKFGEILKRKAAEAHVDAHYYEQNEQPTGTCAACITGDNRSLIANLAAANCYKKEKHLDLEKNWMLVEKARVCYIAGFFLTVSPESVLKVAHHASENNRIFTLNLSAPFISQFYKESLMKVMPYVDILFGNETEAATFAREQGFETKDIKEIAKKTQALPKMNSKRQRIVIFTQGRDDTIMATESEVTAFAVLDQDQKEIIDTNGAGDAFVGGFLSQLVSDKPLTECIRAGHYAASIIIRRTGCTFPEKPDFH
# How it was run: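 ADK inhibition: 50 μM adenosine substrate with 10 μM test compound and 97 ng enzyme, 20 min at 37 °C.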
# [32] = Metabolic stability in human liver microsomes assessed as compound remaining at 5 umol/L after 30 mins relative to control; assay type: ADME, Microsome; settings: read-out: Stability; how it was run: as §1
# [33] = Cytotoxicity against human Hep2 cells assessed as reduction in cell viability after 3 days by CellTiter-Glo assay; assay type: cell-based; settings: HEp-2 cells
# [34] = tested on: BJ; assay: Antiproliferative activity against human BJ cells after 3 days by MTS assay; settings: 72 h
# [35] = tested on: CCRF-CEM; assay: Induction of cell cycle arrest in human CCRF-CEM cells assessed as accumulation at G2/M phase at IC50 concentration after 24 hrs by propidium iodide-staining based flow cytometry (reference value: 19.22%); assay type: functional
# [36] = tested on: MRC5; assay: Antiproliferative activity against human MRC5 cells after 3 days by MTS assay; settings: MRC5, 72 h
# [37] = tested on: CCRF-CEM; assay: Inhibition of DNA synthesis in human CCRF-CEM cells assessed as DNA synthesis level at 5 times IC50 concentration after 24 hrs by BrdU incorporation assay (reference value: 43.39%); assay type: functional; parameters: scale not given: the % may be the effect or the level left
# [38] = tested on: CCRF-CEM; assay: Induction of cell cycle arrest in human CCRF-CEM cells assessed as accumulation at S phase at 5 times IC50 concentration after 24 hrs by propidium iodide-staining based flow cytometry (reference value: 41.08%); assay type: functional
# [39] = tested on: CCRF-CEM; assay: Inhibition of mitosis in human CCRF-CEM cells assessed Ser10 H3 phosphorylation positive cells at IC50 concentration after 24 hrs by flow cytometry relative to total cell population (reference value: 1.36%); assay type: functional; parameters: scale not given: the % may be the effect or the level left
# [40] = tested on: Human alphaherpesvirus 1; assay: Antiviral activity against human herpesvirus 1 HF infected in African green monkey Vero cells assessed as inhibited virus-induced cytopathic effect incubated for 3 days by XTT assay; assay type: functional, organism-based
# [41] = tested on: CCRF-CEM; assay: Induction of cell cycle arrest in human CCRF-CEM cells assessed as accumulation at G2/M phase at 5 times IC50 concentration after 24 hrs by propidium iodide-staining based flow cytometry (reference value: 19.22%); assay type: functional
smiles,measurement,setting,value
CSc1ncnc2c1c1occc1n2[C@@H]1O[C@H](CO)[C@@H](O)[C@H]1O,"remaining at 0.25 h, 5 µM",[1],100%
same,EC50,[2],240 nM
same,Activity,[3],39.68%
same,fraction unbound,[4],0.16
same,remaining at 1 h,[5],99%
same,Activity,[6],inactive
same,Activity,[7],33.16%
same,Activity,[8],14.06%
same,EC50,[9],280 nM
same,Activity,[10],0.9%
same,"remaining at 0.5 h, 3.3 µM",[11],99%
same,IC50,[12],4860 nM
same,Activity,[13],38.26%
same,Activity,[14],0.39%
same,IC50,[15],220 nM
same,"remaining at 1 h, 3.3 µM",[16],98%
same,IC50,[17],270 nM
same,remaining at 0.5 h,[18],99%
same,"remaining at 2 h, 3.3 µM",[19],96%
same,log(permeability),[20],-5.99
same,IC50,[21],340 nM
same,IC50,[22],2010 nM
same,IC50,[23],210 nM
same,remaining at 2 h,[24],96%
same,"remaining at 0.25 h, 3.3 µM",[25],99%
same,Activity,[26],6.52%
same,"remaining at 1 h, 5 µM",[27],98%
same,Activity,[28],inactive
same,Activity,[29],44.43%
same,remaining at 0.25 h,[30],99%
same,IC50,[31],> 10000 nM
same,"remaining at 0.5 h, 5 µM",[32],99%
same,CC50 at 72 h,[33],> 44400 nM
same,IC50,[34],490 nM
same,Activity,[35],17.31%
same,IC50,[36],9370 nM
same,Activity,[37],41.8%
same,Activity,[38],53.55%
same,Activity,[39],1.26%
same,Activity,[40],inactive
same,Activity,[41],13.3%
Cc1ncnc2c1c1c(ccn1C)n2[C@@H]1O[C@H](CO)[C@@H](O)[C@H]1O,"remaining at 0.25 h, 5 µM",[1],99%
same,EC50,[2],120 nM
same,Activity,[3],48.49%
same,fraction unbound,[4],0.71
same,remaining at 1 h,[5],93%
same,Activity,[6],inactive
same,Activity,[7],34.66%
same,Activity,[8],10.99%
same,EC50,[9],190 nM
same,Activity,[10],0.9%
same,"remaining at 0.5 h, 3.3 µM",[11],83%
same,IC50,[12],2080 nM
same,Activity,[13],51.03%
same,Activity,[14],53.62%
same,IC50,[15],330 nM
same,"remaining at 1 h, 3.3 µM",[16],81%
same,IC50,[17],400 nM
same,remaining at 0.5 h,[18],97%
same,"remaining at 2 h, 3.3 µM",[19],79%
same,log(permeability),[20],-6.87
same,IC50,[21],610 nM
same,IC50,[22],1130 nM
same,IC50,[23],330 nM
same,remaining at 2 h,[24],91%
same,"remaining at 0.25 h, 3.3 µM",[25],98%
same,Activity,[26],5.1%
same,"remaining at 1 h, 5 µM",[27],97%
same,Activity,[28],inactive
same,Activity,[29],31.75%
same,remaining at 0.25 h,[30],98%
same,IC50,[31],> 10000 nM
same,"remaining at 0.5 h, 5 µM",[32],98%
same,CC50 at 72 h,[33],> 44400 nM
same,IC50,[34],3910 nM
same,Activity,[35],17.22%
same,IC50,[36],50000 nM
same,Activity,[37],59.89%
same,Activity,[38],52.19%
same,Activity,[39],1.06%
same,Activity,[40],inactive
same,Activity,[41],13.14%
Cc1ncnc2c1c1occc1n2[C@@H]1O[C@H](CO)[C@@H](O)[C@H]1O,"remaining at 0.25 h, 5 µM",[1],100%
same,EC50,[2],240 nM
same,Activity,[3],38.11%
same,fraction unbound,[4],0.41
same,remaining at 1 h,[5],99%
same,Activity,[6],inactive
same,Activity,[7],36.83%
same,Activity,[8],20.53%
same,EC50,[9],280 nM
same,Activity,[10],0.99%
same,"remaining at 0.5 h, 3.3 µM",[11],99%
same,IC50,[12],3190 nM
same,Activity,[13],39.31%
same,Activity,[14],21.63%
same,IC50,[15],450 nM
same,"remaining at 1 h, 3.3 µM",[16],98%
same,IC50,[17],410 nM
same,remaining at 0.5 h,[18],99%
same,"remaining at 2 h, 3.3 µM",[19],96%
same,log(permeability),[20],-6.88
same,IC50,[21],570 nM
same,IC50,[22],2120 nM
same,IC50,[23],450 nM
same,remaining at 2 h,[24],96%
same,"remaining at 0.25 h, 3.3 µM",[25],99%
same,Activity,[26],7.62%
same,"remaining at 1 h, 5 µM",[27],98%
same,Activity,[28],inactive
same,Activity,[29],44.57%
same,remaining at 0.25 h,[30],99%
same,IC50,[31],> 10000 nM
same,"remaining at 0.5 h, 5 µM",[32],99%
same,CC50 at 72 h,[33],> 44400 nM
same,IC50,[34],7730 nM
same,Activity,[35],16.12%
same,IC50,[36],> 50000 nM
same,Activity,[37],38.88%
same,Activity,[38],59.66%
same,Activity,[39],1.09%
same,Activity,[40],inactive
same,Activity,[41],13.52%

# Reference: ChEMBL document CHEMBL4330056, “Synthesis and Cytotoxic and Antiviral Profiling of Pyrrolo- and Furo-Fused 7-Deazapurine Ribonucleosides” (J Med Chem, 2018)
